In ChEMBL document CHEMBL1671838, “Discovery of MK-1220: A Macrocyclic Inhibitor of Hepatitis C Virus NS3/4A Protease with Improved Preclinical Plasma Exposure” (ACS Med Chem Lett, 2011):

Experiments:
Hepatitis C virus [1] = assay: Antiviral activity against HCV1b con1 infected in human HuH7 cells assessed as inhibition of viral replication after 24 hrs in presence of 10% fetal bovine serum; type: functional, organism-based, Hepacivirus hominis; conditions: Con1, Huh-7, 24 h
How it was run: (§1)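 Cell-based HCV replicon assay giving IC50. Genotype 1b replicon run with 10% fetal bovine serum or with 50% normal human serum. Genotype 2a replicon run with 10% FBS.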

Hepatitis C virus [2] = assay: Antiviral activity against HCV1b con1 infected in human HuH7 cells assessed as inhibition of viral replication after 24 hrs in presence of 50% normal human serum; type: functional, organism-based, Hepacivirus hominis; conditions: Con1, Huh-7, 24 h; how it was run: as §1
[3] = Inhibition of HCV NS3/4A protease expressed Escherichia coli after 1 hr by time-resolved fluorescence assay; design: species or system Hepacivirus hominis
How it was run: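 Binding assay against genotype 1b HCV NS3/4A protease, read by time-resolved fluorescence; potency expressed as Ki.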

[4] = Drug level in Sprague-Dawley rat liver at 5 mg/kg, po after 4 hrs; type: ADME, organism-based; design: dose 5 mg/kg, route oral; conditions: read-out: Drug uptake
How it was run: (§2)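 Rat PK screen: 5 mg/kg given orally in PEG400, n = 2; plasma AUC calculated from a 4 h experiment, and liver concentration measured at 4 h after dosing.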

[5] = AUC in Sprague-Dawley rat plasma at 5 mg/kg, po after 4 hrs; type: ADME, organism-based; design: time < 4 hr, dose 5 mg/kg, route oral; how it was run: as §2
Hepatitis C virus [6] = assay: Antiviral activity against HCV2a infected in human HuH7 cells assessed as inhibition of viral replication after 24 hrs in presence of 10% fetal bovine serum; type: functional, organism-based, Hepacivirus hominis; conditions: genotype 2a, Huh-7, 24 h; how it was run: as §1

Row | Compound | IC50 (Hepatitis C virus [1]) | IC50 (Hepatitis C virus [2]) | Ki [3] | concentration at 4 h [4] | AUC at 4 h [5] | IC50 (Hepatitis C virus [6])
1 | C=C[C@@H]1C[C@]1(NC(=O)[C@@H]1C[C@@H]2CN1C(=O)[C@H](C(C)(C)C)NC(=O)OCCCCCc1cc(OC(F)(F)F)c3ccnc(c3c1)O2)C(=O)NS(=O)(=O)C1CC1 | 50 nM | 4400 nM | 0.75 nM | 8.8 µM | 1.6 µM·h | 
2 | C=C[C@@H]1C[C@]1(NC(=O)[C@@H]1C[C@@H]2CN1C(=O)[C@H](C(C)(C)C)NC(=O)OCCCCCc1cc(SC)c3ccnc(c3c1)O2)C(=O)NS(=O)(=O)C1CC1 | 2 nM | 34 nM | 0.03 nM | 12.6 µM | 1.8 µM·h | 
3 | C=C[C@@H]1C[C@]1(NC(=O)[C@@H]1C[C@@H]2CN1C(=O)[C@H](C1CCCCC1)NC(=O)OCCCCCc1cc(OC)c3ccnc(c3c1)O2)C(=O)NS(=O)(=O)C1CC1 | 3 nM | 60 nM | 0.05 nM | 13.2 µM | 2.5 µM·h | 6 nM
4 | C=C[C@@H]1C[C@]1(NC(=O)[C@@H]1C[C@@H]2CN1C(=O)[C@H](C(C)(C)C)NC(=O)OCCCCCc1ccc3ccnc(c3c1)O2)C(=O)NS(=O)(=O)C1CC1 | 8.7 nM | 46 nM | 0.18 nM |  | 0.27 µM·h | 
5 | C=C[C@@H]1C[C@]1(NC(=O)[C@@H]1C[C@@H]2CN1C(=O)[C@H](C1CCCC1)NC(=O)OCCC/C=C/c1ccc3ccnc(c3c1)O2)C(=O)NS(=O)(=O)C1CC1 | 2 nM | 40 nM | 0.1 nM | 9.2 µM | 4.2 µM·h | 
6 | C=C[C@@H]1C[C@]1(NC(=O)[C@@H]1C[C@@H]2CN1C(=O)[C@H](C(C)(C)C)NC(=O)OCCCCCc1cc(I)c3ccnc(c3c1)O2)C(=O)NS(=O)(=O)C1CC1 | 2.3 nM | 56 nM | 0.03 nM | 24.5 µM | 1.4 µM·h | 
7 | C=C[C@@H]1C[C@]1(NC(=O)[C@@H]1C[C@@H]2CN1C(=O)[C@H](c1c[nH]c3ccccc13)NC(=O)OCCC/C=C/c1ccc3ccnc(c3c1)O2)C(=O)NS(=O)(=O)C1CC1 | 20 nM |  | 2 nM | 0.4 µM | 0.07 µM·h | 
8 | C=C[C@@H]1C[C@]1(NC(=O)[C@@H]1C[C@@H]2CN1C(=O)[C@H](C1CCCCC1)NC(=O)OCCCCCc1ccc3ccnc(c3c1)O2)C(=O)NS(=O)(=O)C1CC1 | 4.5 nM | 181 nM | 0.15 nM | 29.8 µM | 3.1 µM·h | 
9 | C=C[C@@H]1C[C@]1(NC(=O)[C@@H]1C[C@@H]2CN1C(=O)[C@H](C(C)(C)C)NC(=O)OCCCCCc1cc(OCC)c3ccnc(c3c1)O2)C(=O)NS(=O)(=O)C1CC1 | 6 nM | 500 nM | 0.37 nM | 15.2 µM | 6.9 µM·h | 
10 | C=C[C@@H]1C[C@]1(NC(=O)[C@@H]1C[C@@H]2CN1C(=O)[C@H](C1CCC1)NC(=O)OCCCCCc1ccc3ccnc(c3c1)O2)C(=O)NS(=O)(=O)C1CC1 | 7 nM | 130 nM | 0.18 nM |  |  | 
11 | C=C[C@@H]1C[C@]1(NC(=O)[C@@H]1C[C@@H]2CN1C(=O)[C@H](C(C)(C)C)NC(=O)OCCCCCc1cc(Br)c3ccnc(c3c1)O2)C(=O)NS(=O)(=O)C1CC1 | 2 nM | 170 nM | 0.04 nM | 5.8 µM | 0.28 µM·h | 
12 | C=C[C@@H]1C[C@]1(NC(=O)[C@@H]1C[C@@H]2CN1C(=O)[C@H](C(C)(C)C)NC(=O)OCCCCCc1cc(S(C)(=O)=O)c3ccnc(c3c1)O2)C(=O)NS(=O)(=O)C1CC1 | 280 nM | > 1000 nM | 0.11 nM |  |  | 
